The results in this text go back to publication PMC11969444 (RSC Advances, 2025).

One assay has as its target β-glucosidase. The assay is described as follows: In vitro β-glucosidase inhibitory assay. Type of assay: biochemical. Conditions: read-out: β-Glucosidase IC50 ± SEM; mean ± standard error of the mean. In outline:
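β-Glucosidase solution (0.5 U mL−1) was preincubated with test compound at varying concentrations in 0.1 M phosphate buffer, pH 6.9, at 37 °C for 15 min. The reaction was started with 5 mM p-nitrophenyl-β-D-glucopyranoside solution in the same buffer and run at 37 °C for 15 min. It was stopped with 0.2 M sodium carbonate and read at 405 nm. Controls were a sample-free reaction and an enzyme-free blank.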

Assay [1] deals with PGLT-induced diabetic rats. The assay is described as follows: Antihyperlipidemic effects. Type of assay: in vivo. As to conditions: 10 mg kg^−1, 28 days. The essentials:
(§1)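 Rats were given PGLT to induce diabetes and treated with test compounds for 28 days. Blood glucose and body weight were recorded on days 1, 7, 14, 21 and 28. Serum was assayed for TG, total CH, LDL, HDL, SGOT, SGPT and ALP. Groups were normal control, diabetic control and treated, n = 8 per group, shown as mean ± SEM. Treated groups were compared with diabetic control by one-way ANOVA with Dunnett's post hoc test.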

Assay [2] relates to PGLT-induced diabetic rats. The assay is described as follows: Blood glucose level in PGLT-induced diabetes. The assay is classed as in vivo. In outline: as §1
In assay [3] the test system is PGLT-induced diabetic rats. The assay is described as follows: Serum hepatic marker enzymes. As to conditions: 10 mg kg^−1, serum. Type of assay: in vivo. The essentials:
as §1

The next assay can be described thus: Effect on body weights. Type of assay: in vivo, rats. The essentials:
as §1

On to `C[C@H]1O[C@H](O[C@H]2[C@H](O)[C@@H](O)[C@@H](O[C@H]3[C@H](O)[C@@H](O)C(O)O[C@@H]3CO)O[C@@H]2CO)[C@H](O)[C@@H](O)[C@@H]1N[C@H]1C=C(CO)[C@@H](O)[C@H](O)[C@H]1O` (some centres unmarked) [Acarbose, acarbose], for which the 50% inhibitory concentration (IC50) (usually the concentration that inhibits the measured activity by half) on β-glucosidase came out at […].

In the case of `O=[N+]([O-])c1ccc(O[C@@H]2O[C@H](CO)[C@@H](O)[C@H](O)[C@H]2O)cc1` [PGLT, p-nitrophenyl-β-D-glucopyranoside], the HDL in assay [1] amounted to 55.72 ± 2.01 mg/dL. The LDL in assay [1] amounted to 87.58 ± 2.96 mg/dL. The compound also registered a TG in assay [1] of 96.36 ± 4.51 mg/dL. Further, the “Total CH” value in assay [1] worked out at 104.73 ± 4.83 mg/dL. For the same compound, the Blood glucose level in assay [2] (10 mg kg^−1, 1st day) turned out to be 402.22 ± 4.97 mg per dL; in assay [2] (10 mg kg^−1, 7th day), 229.56 ± 4.80 mg per dL; in assay [2] (10 mg kg^−1, 14th day), 154.06 ± 4.59 mg per dL; in assay [2] (10 mg kg^−1, 21st day), 119.70 ± 4.87 mg per dL; in assay [2] (10 mg kg^−1, 28th day, listed as p-Nitrophenyl-β-D-glucopyranoside (PGLT)), 102.27 ± 4.31 mg per dL; in assay [2] (10 mg kg^−1, 28th day, listed as p-nitrophenyl-β-D-glucopyranoside (PGLT)), 102.27 ± 4.31 mg per dL. In assay [3], this compound returned an ALP of 171.04 ± 3.91 IU. This compound came in with an SGOT in assay [3] of 21.39 ± 1.79 IU. This compound also returned an SGPT in assay [3] of 21.17 ± 1.88 IU. For the same compound, the Body weight is on record as 20.16 ± 1.71 in “Effect on body weights” (10 mg kg^−1, 1st day); 19.88 ± 1.81 in “Effect on body weights” (10 mg kg^−1, 7th day); 20.01 ± 1.61 in the assay “Effect on body weights” (10 mg kg^−1, 14th day); 19.70 ± 1.69 in “Effect on body weights” (10 mg kg^−1, 21st day); 19.66 ± 1.51 in the assay “Effect on body weights” (10 mg kg^−1, 28th day). Also, the weight loss in the assay “Effect on body weights” (day 1 to day 28, PGLT-treated group) stood at 2.48%.
